Screening data deposited in PubChem BioAssay by several laboratories.
A selection: hits, their analogues and other compounds. The true share with any hit is near 0.89%.
V-ATPase pH – yeast V-ATPase proton transport regulation by pHLuorin; AID 504577; response, % at 10 µM; 350,000 tested, 0.37% active; S. cerevisiae, pHLuorin cytosolic pH fluorescence; in the data active means response mostly above about 7.3%, no sharp cut-off; inactive means mostly below about 5.4%; further: actives read high
XiGFP reactiv – X-chromosome reactivation activator; XiGFP mouse fibroblasts, % GFP-positive cells imaging, 3 d; cells co-treated with 5-aza-dC sensitizer; scaled so ellipticine positive control = 100%; activation, % at 7.58 µM; AID 743238; 360,000 tested, 0.055% active;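 active means mean normalized replicate activation at least 10% and every replicate at or above 10%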;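 further: 0% = median of on-plate neutral control wells and 100% = ellipticine 6 µM median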
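material = 68-5-11 XiGFP fibroblast line | medium = DMEM plus 5-aza-dC sensitizer | schedule = 3 days compound exposure | benchmarks = positive control ellipticine, 6 µM final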
T cell HTS – T cell immune modulation candidate. response (vesicle binding), % at 7 µM. AID 2052. 2C CD8+ T cell-vesicle binding, flow cytometry; active compounds read low. 330,000 tested, 0.068% active;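 active means response, share of CD8 T cells binding vesicles, and their 90th percentile fluorescence all below set limits, cut at about 80% in these data, passing the limit was not always enough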;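 further: values below 100% mean blocked vesicle binding to the CD8+ T cells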
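Benchmarks: naked versus QL9-loaded vesicles / Assay system: purified 2C TCR transgenic mouse naive CD8+ T cells / Technique: high-throughput flow cytometry with anti-B7-1 and anti-CD8 staining / Timing: Cell–vesicle co-incubation 1.5 h at 37 °C, staining 20 min on ice / Read-out: percent CD8+ FL2 mean versus row control / Probe or stimulus: QL9-loaded Drosophila micro-vesicles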
Arr AP2 block – human beta-arrestin and AP2 interaction inhibition; FITC-arrestin peptide / GST-AP2 beads, flow cytometry; AP2 beta2 appendage carries R879A mutation; inhibition, % at 10 µM; 340,000 tested, 0.31% active; AID 504490;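 active means inhibition above a set limit, near 3 SD of compounds lacking own fluorescence, cut at about 54% in these data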;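 further: plate controls were DMSO wells for no effect and 5 µM unlabelled arrestin peptide for full effect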
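Test system: GST-tagged AP2 beta2-adaptin appendage (R879A) on 4 µm glutathione beads; also added: fluorescein-tagged arrestin peptide at 50 nM final; timing: 12 min plus 1 h, RT; signal: flow cytometry, FL1 (488/535 nm); read-out: percent drop in bead-associated FITC signal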
MIN6 prolif-1 – induces beta-cell replication in MIN6 cells; MIN6 cells proliferation, ATPlite luminescence, 48 h; cells starved in 0.2% serum; 100% = growth in 10% serum; proliferation, % at 10 µM; 330,000 tested, 0.29% active;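 active means compounds whose signal lies at least 3.5 SD above the mean of all wells on their plate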;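 further: 0% = DMSO-treated cells in low-serum medium and 100% = 10% serum control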
NTR1 agonist – activates human neurotensin receptor 1 | P30989 | NTR1-U2OS beta-arrestin-GFP spot imaging, agonist mode | activation, % at 20 µM | 330,000 tested, 0.17% active;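 active means activation at or above 40% of the spot to cytoplasm intensity ratio, with at least 20 cells analyzed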;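 further: 0% = DMSO without peptide and 100% = 100 nM NTR1 peptide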
Target sequence (P30989 whole entry, looked up): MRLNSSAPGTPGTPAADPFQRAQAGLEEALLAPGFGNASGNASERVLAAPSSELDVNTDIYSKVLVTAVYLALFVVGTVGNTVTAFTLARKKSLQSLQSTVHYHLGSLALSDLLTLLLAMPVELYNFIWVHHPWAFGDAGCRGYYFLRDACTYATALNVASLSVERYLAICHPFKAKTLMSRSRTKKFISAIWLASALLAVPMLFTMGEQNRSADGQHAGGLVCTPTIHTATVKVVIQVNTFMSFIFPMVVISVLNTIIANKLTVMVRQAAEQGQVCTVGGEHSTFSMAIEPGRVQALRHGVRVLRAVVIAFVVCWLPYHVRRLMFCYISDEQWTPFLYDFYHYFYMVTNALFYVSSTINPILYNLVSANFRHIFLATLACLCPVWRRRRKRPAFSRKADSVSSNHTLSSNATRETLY
MIN6 prolif-2 – MIN6 beta-cell replication induction, confirmed | shares compounds with MIN6 prolif-1 | MIN6 beta-cell proliferation, ATPlite luminescence, 48 h; cells kept in 0.2% serum; scaled between 0.2% and 10% serum | proliferation increase, % at 50 µM | 920 tested, under 10 active | AID 463095;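 active means proliferation increase above 40% at any of the four tested concentrations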
* marks the source's active call; other numbers are inactive results; / = no result given.

SMILES	V-ATPase pH	XiGFP reactiv	T cell HTS	Arr AP2 block	MIN6 prolif-1	NTR1 agonist	MIN6 prolif-2
O=C(O)c1ccc(NC(=O)c2ccc3c(c2)C(=O)N(CC2CCCO2)C3=O)cc1 (centres undefined)	0	/	398	2	0	-1	/
CCc1cc(=O)oc2cc(OC(C)C(=O)NCC3CCC(C(=O)O)CC3)c(Cl)cc12 (centres undefined)	1	/	268	-9	11*	0	-3
Cc1ccccc1CNC(=O)c1ccccc1N	2	/	684	11	8.4*	0	-2
CC1CCCN(CCCNC(=O)c2nn(C)c3c2CS(=O)(=O)c2ccccc2-3)C1 (centres undefined)	-2	0	297	-12	7.0*	-1	0
CC(=O)N(C)C[C@@H]1Oc2ncc(C#CCC3CCCC3)cc2C(=O)N([C@@H](C)CO)C[C@H]1C	/	0	/	/	/	/	/
C[C@H]1CN([C@@H](C)CO)C(=O)c2cc(NS(=O)(=O)c3ccccc3)ccc2O[C@@H]1CN(C)S(=O)(=O)c1ccc(Cl)cc1	/	-1	/	/	/	/	/
CCCCCCCCCCOC(=O)Cn1c(COc2ccccc2)[n+](C)c2ccccc21	0	0	304	-14	-5	31	/
CCC(=O)N1CC2(C1)[C@@H](c1ccccc1)[C@@H](CO)N2C(=O)c1cccnc1	/	0	/	/	/	/	/
C[C@H](CO)N1C[C@H](C)[C@@H](CN(C)C)Oc2ccc(NC(=O)Nc3ccc(C(F)(F)F)cc3)cc2CC1=O	/	-2	/	/	/	/	/
Cc1nc(N2CCOCC2)nc(N2CCCCC2C)c1[N+](=O)[O-] (centres undefined)	-1	0	739	31	8.1*	2	-5
CC(C)CC(C(=O)NC1CCCCC1)N(Cc1cccs1)C(=O)c1snc(C(N)=O)c1N (centres undefined)	3	0	245	20	7.1*	1	-6
COc1ccc(-c2cc(C#N)nc(N3CCN(C)CC3)n2)cc1	0	0	182	-3	-3	0	/
Cc1cc(NC(=O)/C=C/c2ccc(F)cc2)n(-c2nc3ccccc3[nH]2)n1	8	0	485	0	0	15	/
Cc1ccc(C(=O)CSc2nc(N)cc(=O)[nH]2)cc1	-3	/	281	-11	-4	0	/
CCc1nc2ccccc2c(C(=O)Nc2cc(C)ccc2C)c1C	-3	0	246	3	5.8*	0	-2
Cc1ccc(NC(=O)CN(c2ccccc2F)S(C)(=O)=O)cc1	-1	/	392	-6	5.1*	5	0
O=C(COc1ccccc1)NC1C(=O)N2C(C(=O)O)=C(Cl)CSC12 (centres undefined)	-2	0	157	36	10*	0	-1
COc1cccc(CN(C)C[C@@H]2OCc3cn(nn3)CCCC(=O)N([C@@H](C)CO)C[C@@H]2C)c1	/	2	/	/	/	/	/
O=C(Nc1cc(Cl)ccc1Oc1ccccc1)c1ccccc1F	0	0	225	-11	0	0	/
O=C(NNC(=O)C1CC(c2cccnc2)=NO1)Nc1cccc(F)c1 (centres undefined)	3	/	577	-4	5.6*	-1	1
O=C(CN1C(=O)c2ccccc2S1(=O)=O)N1CCCCC1	-4	0	327	21	-6	0	/
N/N=C/C(=N\Nc1ccc(Cl)cc1)C(=O)c1ccncc1	-3	0	315	-2	9.8*	17	0
CN(C)S(=O)(=O)c1cccc(NC(=O)COc2ccccc2C(=O)NCc2ccccc2)c1	-2	0	/	-2	13*	2	-6
Cc1nnsc1C(=O)NC(=O)Nc1ccc(F)c(Cl)c1	-2	0	539	12	5.9*	0	-6
C=CCc1c(C)c(C#N)c2nc3ccccc3n2c1N1CCCCC1	-1	0	150	4	-1	7	/
SMILES	V-ATPase pH	XiGFP reactiv	T cell HTS	Arr AP2 block	MIN6 prolif-1	NTR1 agonist	MIN6 prolif-2
NC(=O)c1cc(S(=O)(=O)NCCc2ccc(S(N)(=O)=O)cc2)cs1	3	0	446	-24	5.5*	0	0
CC1CCC(n2c(=S)[nH]c3ccccc3c2=O)CC1 (centres undefined)	0	/	181	23	11*	17	-4
CCC(=O)N1CCC2(CC1)CN(CC1CCOCC1)[C@H](CO)c1c2c2ccc(OC)cc2n1C	/	0	/	/	/	/	/
CCCC(=O)Nc1nn(CC)c2nc3ccc(C)cc3cc12	-1	0	487	-3	9.5*	2	1
CCc1nn(CCCC(=O)N(C)Cc2ccccc2)c(=O)c2cc3occc3n12	-2	0	350	-4	3	1	/
Cc1ccc(NC(=O)C(=O)NCc2ccncc2)cc1	1	0	234	-11	-3	1	/
COc1ccc(C(=O)N=C2SC3CS(=O)(=O)CC3N2c2ccc(N(C)C)cc2)cc1OC (centres undefined)	-1	0	243	-4	14*	-1	3
CO[C@H]1CN(C)C(=O)c2cc(NC(=O)NC(C)C)ccc2OC[C@H](C)N(S(C)(=O)=O)C[C@H]1C	/	0	/	/	/	/	/
COCCNC(=O)C[C@H]1C[C@@H]2c3cc(NC(=O)Nc4ccc(F)cc4)ccc3O[C@@H]2[C@@H](CO)O1	/	0	/	/	/	/	/
CCCn1cnc2scc(-c3ccc(C)cc3)c2c1=O	4	0	226	3	14*	-1	-2
Cc1ccc(S(=O)(=O)N(CC(O)CN2C(=O)NC(C)(C)C2=O)c2ccccc2)cc1 (centres undefined)	-4	/	484	3	8.8*	-2	-1
CCc1ccccc1NC(=O)COC(=O)c1cccs1	0	0	261	22	8.1*	-2	2
CCC(=O)Nc1cc(C(=O)O)ccc1Sc1ccc(C)cc1	1	0	341	-15	7.5*	-1	0
FC(F)(F)c1cc(C(F)(F)F)c2ccc(Oc3ccccc3)nc2n1	0	/	564	5	-1	-2	/
Cc1cc2c(cc1C)C(=O)CCC2	-5	0	/	/	/	/	/
CN(C)c1nc(N(C)C)nc(N(C#N)CCOc2ccccc2)n1	1	/	152	0	9.9*	4	-6
Cc1[nH]c2ccccc2c1C(=O)COC(=O)C1CC(O)CN1S(=O)(=O)c1ccc(Cl)cc1 (centres undefined)	-2	0	507	27	2	6	/
COc1ccc(Cn2c(CCCO)nc3ccccc32)cc1OC	-1	/	253	10	5.7*	0	3
CC(C)n1c(SCc2ccc(Cl)cc2)nc2c1c(=O)[nH]c(=O)n2C	-3	/	258	-1	5.6*	4	-6
